The Kd is the free concentration of one partner at which half of the binding sites on the other are occupied at equilibrium, for simple one-to-one binding. Higher therefore signals lower affinity. One may read the IC50 as the concentration needed to halve the response being measured.

One assay has as its target CXCL12 (Homo sapiens, UniProt P48061). Put plainly: 2D 1H-15N HSQC NMR titration, fragment binding to CXCL12. The settings on record: for CXCL12 chemical shift perturbations: 2D NMR titration, no meaningful affinity value could be fitted; for LE: ligand efficiency: free energy of binding divided by number of non-hydrogen atoms (kcal/mol/non-hydrogen atom).
The test system of assay [1] is CXCL12-induced chemotaxis of THP-1 monocytes. Put plainly: in vitro chemotaxis assay, THP-1 monocytes with CXCL12. Particulars: read-out: IC50 of chemotaxis to CXCL12, 10 nM CXCL12. Type of assay: cell-based. Put shortly:
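Chemotaxis in vitro used THP-1 monocytes, which express CXCR4 endogenously, exposed to CXCL12 with or without each tetrazole fragment.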

For assay [2], the system named is CCL2 (MCP-1), activates the CCR2 receptor. The experiment in a line: chemotaxis assay repeated with CCL2. Type of assay: cell-based. The settings on record: data not shown.

With `CC(=O)Nc1ccccc1-c1nnn[nH]1` [Compound 10, N-(2-(1H-Tetrazol-5-yl)phenyl) acetamide], at CXCL12, the “CXCL12 chemical shift perturbations” value is listed as “small chemical shift perturbations”.

Turning to `O=C(Nc1ccccc1-c1nnn[nH]1)c1ccccc1` [Compound 11, N-(2-(1H-Tetrazol-5-yl)phenyl)benzamide], at CXCL12, the affinity, expressed as Kd, was 13 ± 7 µM and the LE amounted to 0.33.

For the compound `CC(=O)Nc1cccc(-c2nnn[nH]2)c1` [Compound 12, N-(3-(1H-tetrazol-5-yl)phenyl)acetamide], the “CXCL12 chemical shift perturbations” value on CXCL12 is “small chemical shift perturbations”.

For `O=C(Nc1cccc(-c2nnn[nH]2)c1)c1ccccc1` [Compound 13, N-(3-(1H-tetrazol-5-yl)phenyl)benzamide], at CXCL12, the Kd came out at 50 ± 16 µM and the LE was found to be 0.29.

`CC(=O)Nc1ccc(-c2nnn[nH]2)cc1` [Compound 14, N-(4-(1H-tetrazol-5-yl)phenyl)acetamide]: the “CXCL12 chemical shift perturbations” value at CXCL12 was “small chemical shift perturbations”.

On CXCL12, `O=C(Nc1ccc(-c2nnn[nH]2)cc1)c1ccccc1` [Compound 15, N-(4-(1H-tetrazol-5-yl)phenyl)benzamide] returned a Kd of 64 ± 23 µM and an LE of 0.29.

`O=C(Nc1ccccc1)Nc1ccccc1-c1nnn[nH]1` [Compound 16, 1-(2-(1H-Tetrazol-5-yl)phenyl)-3-phenylurea]: at CXCL12, the dissociation constant (Kd) was found to be 327 ± 92 µM and the LE is given as 0.23.

Turning to `O=C(Nc1ccccc1)Nc1cccc(-c2nnn[nH]2)c1` [Compound 17, 1-(3-(1H-tetrazol-5-yl)phenyl)-3-phenylurea], at CXCL12, binding was characterised by a dissociation constant (Kd) of 126 ± 23 µM and the LE amounted to 0.25.

As to `O=C(Nc1ccccc1)Nc1ccc(-c2nnn[nH]2)cc1` [Compound 18, 1-(4-(1H-Tetrazol-5-yl)phenyl)-3-phenylurea], at CXCL12, the affinity, expressed as Kd, was 24 ± 28 µM and the LE was found to be 0.30.

With `O=C(Nc1ccc(-c2nn[nH]n2)cc1)Nc1cccc2ccccc12` [Compound 25], the IC50 in assay [1] came out at 111 ± 24 µM. In addition, the “specificity for CXCL12- versus CCL2-induced migration” value in assay [2] was “specifically inhibits CXCL12-induced migration”.

The values are drawn from article PMC3839847 (Current topics in medicinal chemistry, 2012).
